Published values gathered from unrelated publications.
Protocols differ between the studies behind these lines.
Target: Serine/threonine-protein kinase WNK3 (WNK3, Homo sapiens, UniProt Q9BYP7)

Compound | test | conditions | quantity | value
COc1cc(Cl)c(C(=O)N[C@@H](CN[C@H]2CC[C@@H](N)CC2)Cc2ccc(C#N)cc2)cc1-c1ccc(CN[C@H](C)c2ccc(C)cc2)o1 | enzyme activity, inhibitor | 1 µM | remaining activity | 99%
O=c1nc(-c2ccccn2)sc2ccccc12 | binding, competition with immobilised ligand | 1 µM | remaining binding | 100%
Cc1sc(C(=O)NC2COC2)cc1-n1cc(NC(=O)Nc2c(F)cccc2Cl)cn1 | enzyme activity, inhibitor | 10 µM | remaining activity | 102%
CCN(CC)CCNC(=O)c1c(C)[nH]c(/C=C2\C(=O)Nc3ccc(F)cc32)c1C | enzyme activity, inhibitor | 10 µM | inhibition | 7%
Cc1ccc(NC(=O)c2ccc(C)c(C(F)(F)F)c2)cc1C#Cc1nn(C2CCC(O)CC2)c2ncnc(N)c12 (centres unmarked) | cell-free assay | 10 µM | remaining signal | 39%
CCN(CC)c1ccc(C2=NNC(=O)CC2C)cc1[N+](=O)[O-] (centres unmarked) | enzyme activity, inhibitor | 10 µM | remaining activity | 105%
CCC(=N\O)/C(C)=C/c1ccc(F)cc1 | cell-free assay, competition with immobilised ligand | 1 µM | remaining binding | 75%
CC(C)(C)c1nc(-c2cccc(NS(=O)(=O)c3c(F)cccc3F)c2F)c(-c2ccnc(N)n2)s1 | enzyme activity, inhibitor, radiometric | 1 µM | remaining activity | 89%
C[C@H](c1ccnc(Nc2nc3ccc(-c4cc(N(C)C)ncn4)cc3[nH]2)c1)N1CCN(C(=O)CC(F)(F)F)CC1 | cell-free assay, competition with immobilised ligand | 0.1 µM | remaining binding | 100%
CNC(=O)c1cc(Oc2ccc(NC(=O)Nc3ccc(Cl)c(C(F)(F)F)c3)cc2)ccn1 | enzyme activity, inhibitor | 10 µM | inhibition | -4%
Cc1cc(NC(=O)c2cccc(S(F)(F)(F)(F)F)c2)cc(-n2ccn3nc(-c4cccnc4)cc23)c1 | cell-free assay, competition with immobilised ligand | 1 µM | remaining binding | 100%
Cc1ccc(Nc2nccc(N(C)c3ccc4c(C)n(C)nc4c3)n2)cc1S(N)(=O)=O | enzyme activity, inhibitor | 10 µM | inhibition | 33%
Nc1ncnc2occ(-c3ccc(NC(=O)Nc4cc(C(F)(F)F)ccc4F)cc3)c12 | cell-free assay, inhibitor | 20 µM | remaining signal | 58%
O=C(Nc1cnn(-c2csc(C(=O)NC3COC3)c2)c1)Nc1ccccc1Cl | enzyme activity, inhibitor | 5 µM | remaining activity | 99.5%
Cc1cc(NC(=O)c2cccc3cc(-c4cccc5[nH]nc(N)c45)ccc23)ccc1F | enzyme activity, inhibitor | 0.1 µM | activity vs control | 93%
N#CCCc1ccc2c(c1)-c1[nH]c3ccc([N+](=O)[O-])cc3c1CC(=O)N2 | cell-free assay | 0.5 µM | remaining signal | 96.5%
O=C(NCCCC1CCCCC1)c1ccc(CNC(=O)c2cnn(-c3ccccc3)c2C(F)(F)F)cc1 | cell-free assay, competition with immobilised ligand | 0.1 µM | remaining binding | 100%
